In brackets after ≈: the same amount, converted by molar mass.
How the values were obtained:
[1] = Stability of compound at 40 degC and 75% relative humidity assessed parent compound remaining measured after 3 months using crystalline form of sample by chromatographic method; assay type: physicochemical; conditions: solid sample, read-out: Stabilty
[2] = Photostability of compound under 1.2 mil lux.h white light and 200 W.h/m2 UV light assessed parent compound remaining using crystalline form of sample by chromatographic method; assay type: physicochemical
MCF7 [3] = test: Antiproliferative activity against human MCF7 cells harboring Y537S mutant assessed as reduction in cell viability incubated for 4 to 6 days by SYTOX Green dye based fluorescence assay; assay type: functional
Histamine H3 receptor = Histamine H3 receptor (Homo sapiens, UniProt Q9Y5N1); test: Antagonist activity at human histamine H3 receptor expressed in CHO-K1 cells after 10 mins by HTRF assay; assay type: cell-based
[4] = Solubility of compound in FASSIF at pH 6.5 using crystalline form of sample; assay type: physicochemical
[5] = Stability of compound at 60 degC and ambient dry condition assessed parent compound remaining measured 2 weeks using amorphous form of sample by chromatographic method; assay type: physicochemical; conditions: solid sample, read-out: Stabilty
[6] = Fraction unbound in dog plasma; assay type: ADME, cell-free, Canis lupus familiaris
[7] = Half-life in rat at 0.5 mg/kg, iv or 1 mg/kg, po; assay type: ADME, organism-based; conditions: in vivo
In short: (§1)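 Rat PK: single IV dose 0.5 mg/kg and oral dose 1 mg/kg, formulated in 5% DMSO:95% hydroxypropyl-β-cyclodextrin (30% w/v), dosed at 1 mL/kg IV and 4 mL/kg PO.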

[8] = Fraction unbound in rat plasma; assay type: ADME, cell-free
[9] = Half-life in mouse at 2 mg/kg, iv or 5 mg/kg, po; assay type: ADME, organism-based; conditions: in vivo
[10] = Clearance in rat at 0.5 mg/kg, iv or 1 mg/kg, po relative to liver blood flow; assay type: ADME, organism-based; conditions: in vivo; in short: as §1
Cytochrome P450 2C19 = Cytochrome P450 2C19 (Homo sapiens, UniProt P33261); test: Inhibition of CYP2C19 in human liver microsomes; assay type: ADME
In short: (§2)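 High-throughput human liver microsome panel of five CYP isoforms; inhibition reported as IC50.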

[11] = Stability of compound at 60 degC and 75% relative humidity assessed parent compound remaining measured 1 week using crystalline form of sample by chromatographic method; assay type: physicochemical; conditions: solid sample, time 1 weeks, read-out: Stabilty
[12] = Antitumor activity against human […] cells xenografted in CB17 SCID mouse assessed as tumor growth inhibition at 2 mg/kg, po administered daily via oral gavage for 21 days relative to control; assay type: functional; conditions: MCF7, po, time 21 day, read-out: TGI
[13] = Volume of distribution at steady state in mouse at 2 mg/kg, iv or 5 mg/kg, po; assay type: ADME, organism-based; conditions: in vivo, read-out: Vdss
[14] = Chemical stability of compound assessed as drug degradation in buffer at pH 1 stored at 22 to 60 degreeC measured after 5 days; assay type: physicochemical; conditions: pH 1, 120 h, time 5 day
[15] = Fraction unbound in human plasma by equilibrium dialysis method; assay type: ADME, cell-free
In short: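 Fraction unbound measured from DMSO stock by equilibrium dialysis in 10% human plasma.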

[16] = Fraction unbound in mouse plasma; assay type: ADME, cell-free
[17] = Dissociation constant, dibasic pKa of compound in 0.1 M potassium chloride in presence of piperidine by UV-vis spectroscopy; assay type: physicochemical
[18] = Solubility of compound in stimulated gastric fluid using crystalline form of sample; assay type: physicochemical; conditions: simulated gastric fluid
[19] = Antitumor activity against human […] cells xenografted in CB17 SCID mouse assessed as tumor regression at 10 mg/kg, po administered daily via oral gavage for 21 days relative to control; assay type: functional, MCF7; conditions: time 21 day
[20] = Chemical stability of compound assessed as drug degradation in buffer at pH 10 stored at 22 to 60 degreeC measured after 5 days; assay type: physicochemical; conditions: pH 10, 120 h, time 5 day
[21] = Clearance in mouse at 2 mg/kg, iv or 5 mg/kg, po relative to liver blood flow; assay type: ADME, organism-based; conditions: in vivo
[22] = Fraction absorbed in rat at 0.5 mg/kg, iv or 1 mg/kg, po; assay type: ADME, organism-based; conditions: in vivo, read-out: Fabs; in short: as §1
[23] = In vivo antagonist activity at ERalpha in human MCF7 cells xenografted CB17 SCID mouse assessed as decrease in PR expression level at 50 mg/kg, po administered daily via oral gavage for 21 days measured 24 hrs post last dose by Western blot analysis relative to control; assay type: functional; parameters: scale not given: the % may be the effect or the level left; conditions: time 21 day
[24] = Chemical stability of compound assessed as drug degradation in deuterated buffer at pH 7.4 measured for 8 days; assay type: physicochemical; conditions: pH 7.4, 192 h, time 8 day
[25] = Stability of compound at 40 degC and 75% relative humidity assessed parent compound remaining measured after 3 months using amorphous form of sample by chromatographic method; assay type: physicochemical; conditions: solid sample, read-out: Stabilty
MCF7 [26] = test: Antitumor activity against human […] cells xenografted in CB17 SCID mouse assessed as decrease in tumor volume administered daily via oral gavage for 21 days; assay type: functional, cell-based; conditions: dose 0.5-50 mg/kg, time 21.0 day
[27] = Photostability of compound under 1.2 mil lux.h white light and 200 W.h/m2 UV light assessed parent compound remaining using amorphous form of sample by chromatographic method; assay type: physicochemical
Cytochrome P450 2C9 = Cytochrome P450 2C9 (Homo sapiens, UniProt P11712); test: Inhibition of CYP2C9 in human liver microsomes; assay type: ADME; in short: as §2
[28] = Volume of distribution at steady state in rat at 0.5 mg/kg, iv or 1 mg/kg, po; assay type: ADME, organism-based; conditions: in vivo, read-out: Vdss
In short: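 Rat dosed IV at 0.5 mg/kg and PO at 1 mg/kg, both formulated in 5% DMSO:95% hydroxypropyl-β-cyclodextrin (30% w/v), at 1 mL/kg IV and 4 mL/kg PO. Vdss (L/kg) derived from the pharmacokinetic profile after dosing.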

[29] = Chemical stability of compound assessed as drug degradation in buffer at pH 7.4 stored at 22 to 60 degreeC measured after 5 days; assay type: physicochemical; conditions: pH 7.4, 120 h, time 5 day
Cytochrome P450 2D6 = Cytochrome P450 2D6 (Homo sapiens, UniProt P10635); test: Inhibition of CYP2D6 in human liver microsomes; assay type: ADME; in short: as §2
[30] = Stability of compound at 60 degC and ambient dry condition assessed parent compound remaining measured 2 weeks using crystalline form of sample by chromatographic method; assay type: physicochemical; conditions: solid sample, read-out: Stabilty
[31] = Chemical stability of compound assessed as drug degradation in deuterated buffer at pH 4 measured for 8 days; assay type: physicochemical; conditions: pH 4, 192 h, time 8 day
[32] = Intrinsic clearance in mouse hepatocytes assessed per million cells; assay type: ADME, cell-based, Hepatocyte; conditions: read-out: CLH
In short: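 Compound added from DMSO stock to isolated hepatocytes diluted to 1x10⁶ cells/mL. Metabolic turnover rate is reported as intrinsic clearance in µl/min/10⁶ cells.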

[33] = Dissociation constant, dibasic pKa of compound in 0.1 M potassium chloride in presence of azetidine by UV-vis spectroscopy; assay type: physicochemical

Cytochrome P450 2D6, sequence (P10635 whole entry): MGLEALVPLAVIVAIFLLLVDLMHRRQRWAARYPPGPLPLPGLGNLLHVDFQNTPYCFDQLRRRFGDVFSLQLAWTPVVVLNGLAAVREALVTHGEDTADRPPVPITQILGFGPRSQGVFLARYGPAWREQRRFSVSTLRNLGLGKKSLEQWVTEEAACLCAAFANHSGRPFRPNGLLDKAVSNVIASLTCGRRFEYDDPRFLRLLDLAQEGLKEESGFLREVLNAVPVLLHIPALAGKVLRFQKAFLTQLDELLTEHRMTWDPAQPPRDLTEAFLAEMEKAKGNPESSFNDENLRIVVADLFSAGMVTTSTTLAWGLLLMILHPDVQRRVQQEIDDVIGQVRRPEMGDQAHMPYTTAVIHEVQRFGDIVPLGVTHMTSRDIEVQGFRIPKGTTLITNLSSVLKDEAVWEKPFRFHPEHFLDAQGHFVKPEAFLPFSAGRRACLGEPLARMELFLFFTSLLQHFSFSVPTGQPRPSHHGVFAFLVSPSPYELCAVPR
Cytochrome P450 2C9, sequence (P11712 whole entry): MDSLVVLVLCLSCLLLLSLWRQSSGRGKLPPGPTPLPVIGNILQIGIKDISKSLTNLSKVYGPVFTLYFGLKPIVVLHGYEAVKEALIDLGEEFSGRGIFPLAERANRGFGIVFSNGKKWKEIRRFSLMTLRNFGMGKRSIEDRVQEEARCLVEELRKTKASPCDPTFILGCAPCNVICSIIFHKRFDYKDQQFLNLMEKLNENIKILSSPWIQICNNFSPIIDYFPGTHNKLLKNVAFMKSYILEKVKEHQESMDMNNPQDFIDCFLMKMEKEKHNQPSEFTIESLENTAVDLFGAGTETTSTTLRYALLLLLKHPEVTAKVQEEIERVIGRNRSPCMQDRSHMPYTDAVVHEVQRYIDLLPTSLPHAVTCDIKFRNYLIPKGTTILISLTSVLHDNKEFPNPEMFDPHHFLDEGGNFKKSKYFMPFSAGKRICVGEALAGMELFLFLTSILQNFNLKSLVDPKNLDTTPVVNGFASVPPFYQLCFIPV
Histamine H3 receptor, sequence (Q9Y5N1 whole entry): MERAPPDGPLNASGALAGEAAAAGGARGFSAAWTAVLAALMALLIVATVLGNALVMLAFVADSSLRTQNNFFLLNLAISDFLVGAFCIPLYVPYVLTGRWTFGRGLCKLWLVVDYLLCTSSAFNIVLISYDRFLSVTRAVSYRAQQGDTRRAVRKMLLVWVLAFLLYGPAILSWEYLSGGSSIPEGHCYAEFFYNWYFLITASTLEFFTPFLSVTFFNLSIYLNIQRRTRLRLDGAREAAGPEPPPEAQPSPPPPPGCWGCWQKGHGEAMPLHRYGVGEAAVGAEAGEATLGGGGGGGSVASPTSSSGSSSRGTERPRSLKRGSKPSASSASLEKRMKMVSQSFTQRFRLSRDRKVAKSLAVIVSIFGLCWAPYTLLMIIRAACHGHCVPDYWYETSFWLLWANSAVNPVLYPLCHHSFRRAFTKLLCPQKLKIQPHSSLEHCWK
Cytochrome P450 2C19, sequence (P33261 whole entry, canonical isoform): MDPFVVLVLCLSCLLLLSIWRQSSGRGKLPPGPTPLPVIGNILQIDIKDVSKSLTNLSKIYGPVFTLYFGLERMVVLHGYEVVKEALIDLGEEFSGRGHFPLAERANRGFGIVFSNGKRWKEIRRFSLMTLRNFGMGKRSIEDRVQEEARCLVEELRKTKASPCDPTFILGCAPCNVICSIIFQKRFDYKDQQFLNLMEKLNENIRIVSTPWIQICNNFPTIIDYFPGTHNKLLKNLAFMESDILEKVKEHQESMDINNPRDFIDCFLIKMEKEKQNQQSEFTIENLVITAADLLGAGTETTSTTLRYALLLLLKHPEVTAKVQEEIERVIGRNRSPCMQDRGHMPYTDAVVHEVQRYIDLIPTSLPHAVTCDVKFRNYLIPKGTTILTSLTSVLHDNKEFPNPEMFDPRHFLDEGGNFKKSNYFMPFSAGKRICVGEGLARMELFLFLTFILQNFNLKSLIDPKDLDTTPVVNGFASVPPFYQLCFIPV

remaining at 2190 h [1]: 99.3% | Stabilty [2]: 98.9% | IC50 (Histamine H3 receptor): 330 nM | solubility thermodynamic [4]: 1500 µg/mL (≈ 3.15 mM) | remaining at 336 h [5]: 98.4% | fraction unbound [6]: 0.15 | half-life [7]: 180 min | fraction unbound [8]: 0.26 | half-life [9]: 306 min | CL [10]: 106% | IC50 (Cytochrome P450 2C19): > 30 µM | remaining at 168 h [11]: 99.5% | Vd [13]: 9.2 L/kg | Stabilty [14]: Unstable | fraction unbound [15]: 0.23 | fraction unbound [16]: 0.23 | pKa [17]: 4.8 | solubility thermodynamic [18]: > 10000 µg/mL | Stabilty [20]: Unstable | CL [21]: 66% | Fa [22]: > 95% | Stabilty [24]: Stable | remaining at 2190 h [25]: 90.5% | Stabilty [27]: 78.9% | IC50 (Cytochrome P450 2C9): > 30 µM | Vd [28]: 13 L/kg | Stabilty [29]: Unstable | IC50 (Cytochrome P450 2D6): 4.3 µM | remaining at 336 h [30]: 99.4% | Stabilty [31]: Stable | hepatocyte CLint [32]: 18 µL/min/1e6 cells | pKa [33]: 8.4
Compound: C[C@@H]1Cc2c(ccc3[nH]ncc23)[C@@H](c2ccc(NC3CN(CCCF)C3)cn2)N1CC(F)(F)F [CAMIZESTRANT]
IC50 (MCF7 [3]): 25.1 nM | inhibition in vivo at 2 mg/kg [12]: 73% | Activity [19]: 15% | Activity [23]: 6.3% | Activity (MCF7 [26]): Dose-dependent effect

Reference: ChEMBL document CHEMBL4673245, “Discovery of AZD9833, a Potent and Orally Bioavailable Selective Estrogen Receptor Degrader and Antagonist” (J Med Chem, 2020)
